Data: ChEMBL document CHEMBL4382192, “Discovery of a potent dual ALK and EGFR T790M inhibitor” (Eur J Med Chem, 2017)

What was measured:
[1] = system: Tyrosine-protein kinase ABL1 (Homo sapiens), P00519 [T315I]; assay: Binding affinity to human phosphorylated ABL1 T315I mutant (S229 to K512 residues) expressed in mammalian expression system assessed as residual binding level at 1 uM by Kinomescan method relative to control
Outline: (§1)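 Kinome-wide selectivity panel run by the KINOMEscan method, with the test compound at a single concentration of 1 μM. Wild-type and mutant kinases were profiled in the same screen.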

[2] = biological target: Serine/threonine-protein kinase pim-1 (Homo sapiens) (UniProt P11309); assay: Binding affinity to wild-type human partial length PIM1 (A15 to K313 residues) expressed in bacterial expression system assessed as residual binding level at 1 uM by Kinomescan method relative to control
[3] = system: Hepatocyte growth factor receptor (Homo sapiens), P08581 [Y1235D]; assay: Binding affinity to human partial length MET Y1235D mutant (D1010 to S1367 residues) expressed in bacterial expression system assessed as residual binding level at 1 uM by Kinomescan method relative to control; outline: as §1
[4] = biological target: Serine/threonine-protein kinase Nek1 (Homo sapiens) (UniProt Q96PY6); assay: Binding affinity to wild-type human partial length NEK1 (M1 to K278 residues) expressed in bacterial expression system assessed as residual binding level at 1 uM by Kinomescan method relative to control
[5] = system: Receptor-type tyrosine-protein kinase FLT3 (Homo sapiens), P36888 [D835Y]; assay: Binding affinity to human partial length FLT3 D835Y mutant (Q580 to Y969 residues) expressed in bacterial expression system assessed as residual binding level at 1 uM by Kinomescan method relative to control; outline: as §1
[6] = biological target: Calcium/calmodulin-dependent protein kinase type II subunit gamma (Homo sapiens) (UniProt Q13555); assay: Binding affinity to wild-type human partial length CAMK2G (R9 to A303 residues) expressed in bacterial expression system assessed as residual binding level at 1 uM by Kinomescan method relative to control
[7] = biological target: Rhodopsin kinase GRK1 (Homo sapiens) (UniProt Q15835); assay: Binding affinity to wild-type human full length GRK1 (M1 to S563 residues) expressed in mammalian expression system assessed as residual binding level at 1 uM by Kinomescan method relative to control
Outline: (§2)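 Single-point kinome-wide KINOMEscan binding panel, test compound at 1 μM, run by the provider's standard protocol.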

[8] = system: BaF3; assay: Antiproliferative activity against mouse BAF3 cells assessed as reduction in cell viability after 72 hrs by MTS assay; type: cell-based; conditions: BaF3, 72 h
[9] = biological target: cAMP-dependent protein kinase catalytic subunit alpha (Homo sapiens) (UniProt P17612); assay: Binding affinity to wild-type human partial length PKAC-alpha (G10 to F351 residues) expressed in bacterial expression system assessed as residual binding level at 1 uM by Kinomescan method relative to control
[10] = biological target: 1-phosphatidylinositol 3-phosphate 5-kinase (Homo sapiens) (UniProt Q9Y2I7); assay: Binding affinity to wild-type human partial length PIKFYVE (F1512 to C2098 residues) expressed in mammalian expression system assessed as residual binding level at 1 uM by Kinomescan method relative to control
[11] = system: Epidermal growth factor receptor (Homo sapiens), P00533 [UNDEFINED MUTATION]; assay: Binding affinity to human partial length EGFR E746-A750del mutant expressed in bacterial expression system assessed as residual binding level at 1 uM by Kinomescan method relative to control; outline: as §1
[12] = biological target: BMP-2-inducible protein kinase (Homo sapiens) (UniProt Q9NSY1); assay: Binding affinity to wild-type human partial length BIKE (S34 to N329 residues) expressed in bacterial expression system assessed as residual binding level at 1 uM by Kinomescan method relative to control
[13] = biological target: Serine/threonine-protein kinase 38-like (Homo sapiens) (UniProt Q9Y2H1); assay: Binding affinity to wild-type human partial length NDR2 (N34 to E447 residues) expressed in bacterial expression system assessed as residual binding level at 1 uM by Kinomescan method relative to control
[14] = biological target: Serine/threonine-protein kinase Chk1 (Homo sapiens) (UniProt O14757); assay: Binding affinity to wild-type human partial length CHEK1 (M1 to G289 residues) expressed in bacterial expression system assessed as residual binding level at 1 uM by Kinomescan method relative to control
[15] = biological target: Ephrin type-A receptor 2 (Homo sapiens) (UniProt P29317); assay: Binding affinity to wild-type human partial length EPHA2 (T593 to V891 residues) expressed in bacterial expression system assessed as residual binding level at 1 uM by Kinomescan method relative to control
[16] = biological target: Ribosomal protein S6 kinase alpha-6 (Homo sapiens) (UniProt Q9UK32); assay: Binding affinity to wild-type human partial length C-terminal RSK4 kinase domain 2 (I401 to Y711 residues) expressed in bacterial expression system assessed as residual binding level at 1 uM by Kinomescan method relative to control
[17] = biological target: Serine/threonine-protein kinase N1 (Homo sapiens) (UniProt Q16512); assay: Binding affinity to wild-type human partial length PKN1 (E598 to C948 residues) expressed in bacterial expression system assessed as residual binding level at 1 uM by Kinomescan method relative to control
[18] = system: Epidermal growth factor receptor (Homo sapiens), P00533 [G719C]; assay: Binding affinity to human partial length EGFR G719C mutant (R669 to V1011 residues) expressed in bacterial expression system assessed as residual binding level at 1 uM by Kinomescan method relative to control; outline: as §1
[19] = biological target: Non-receptor tyrosine-protein kinase TNK1 (Homo sapiens) (UniProt Q13470); assay: Binding affinity to wild-type human full length TNK1 (M1 to P661 residues) expressed in bacterial expression system assessed as residual binding level at 1 uM by Kinomescan method relative to control
[20] = biological target: Cyclin-dependent kinase 5 (Homo sapiens) (UniProt Q00535); assay: Binding affinity to wild-type human full length CDK5 (M1 to P292 residues) expressed in bacterial expression system assessed as residual binding level at 1 uM by Kinomescan method relative to control
[21] = biological target: Phosphatidylinositol 5-phosphate 4-kinase type-2 beta (Homo sapiens) (UniProt P78356); assay: Binding affinity to wild-type human full length PIP5K2B (M1 to T416 residues) expressed in bacterial expression system assessed as residual binding level at 1 uM by Kinomescan method relative to control; outline: as §2
[22] = biological target: RAC-gamma serine/threonine-protein kinase (Homo sapiens) (UniProt Q9Y243); assay: Binding affinity to wild-type human partial length AKT3 expressed in bacterial expression system assessed as residual binding level at 1 uM by Kinomescan method relative to control
[23] = biological target: Cyclin-dependent kinase-like 5 (Homo sapiens) (UniProt O76039); assay: Binding affinity to wild-type human partial length CDKL5 (M1 to S337 residues) expressed in mammalian expression system assessed as residual binding level at 1 uM by Kinomescan method relative to control
[24] = biological target: Ephrin type-B receptor 2 (Homo sapiens) (UniProt P29323); assay: Binding affinity to wild-type human partial length EPHB2 (I597 to L902 residues) expressed in bacterial expression system assessed as residual binding level at 1 uM by Kinomescan method relative to control

Work on `C=CC(=O)Nc1cc(Nc2ncc(Cl)c(Nc3ccccc3S(=O)(=O)C(C)C)n2)c(OC)cc1N(C)CCN(C)C` yielded an Activity [1] of 0.35%, an Activity [2] of 83% and an Activity [3] of 62%. It also gave an Activity [4] of 68%, an Activity [5] of 3.6% and an Activity [6] of 26%. The Activity [7] was 28%, the EC50 [8] was greater than 5 µM and the Activity [9] was 100%. The Activity [10] was 100%, the Activity [11] was 12% and the Activity [12] was 92%. It also gave an Activity [13] of 54%, an Activity [14] of 99% and an Activity [15] of 75%. For the same molecule, the Activity [16] was 15%, the Activity [17] was 41% and the Activity [18] was 0.95%. It also gave an Activity [19] of 3.3%, an Activity [20] of 85% and an Activity [21] of 55%. It also gave an Activity [22] of 100%, an Activity [23] of 91% and an Activity [24] of 61%.
